Assay results pooled from the literature.
Protocols differ between the studies behind these lines.
Target: Mitogen-activated protein kinase kinase kinase 12 (MAP3K12, Homo sapiens, UniProt Q12852)
One construct used (Q12852 1-859): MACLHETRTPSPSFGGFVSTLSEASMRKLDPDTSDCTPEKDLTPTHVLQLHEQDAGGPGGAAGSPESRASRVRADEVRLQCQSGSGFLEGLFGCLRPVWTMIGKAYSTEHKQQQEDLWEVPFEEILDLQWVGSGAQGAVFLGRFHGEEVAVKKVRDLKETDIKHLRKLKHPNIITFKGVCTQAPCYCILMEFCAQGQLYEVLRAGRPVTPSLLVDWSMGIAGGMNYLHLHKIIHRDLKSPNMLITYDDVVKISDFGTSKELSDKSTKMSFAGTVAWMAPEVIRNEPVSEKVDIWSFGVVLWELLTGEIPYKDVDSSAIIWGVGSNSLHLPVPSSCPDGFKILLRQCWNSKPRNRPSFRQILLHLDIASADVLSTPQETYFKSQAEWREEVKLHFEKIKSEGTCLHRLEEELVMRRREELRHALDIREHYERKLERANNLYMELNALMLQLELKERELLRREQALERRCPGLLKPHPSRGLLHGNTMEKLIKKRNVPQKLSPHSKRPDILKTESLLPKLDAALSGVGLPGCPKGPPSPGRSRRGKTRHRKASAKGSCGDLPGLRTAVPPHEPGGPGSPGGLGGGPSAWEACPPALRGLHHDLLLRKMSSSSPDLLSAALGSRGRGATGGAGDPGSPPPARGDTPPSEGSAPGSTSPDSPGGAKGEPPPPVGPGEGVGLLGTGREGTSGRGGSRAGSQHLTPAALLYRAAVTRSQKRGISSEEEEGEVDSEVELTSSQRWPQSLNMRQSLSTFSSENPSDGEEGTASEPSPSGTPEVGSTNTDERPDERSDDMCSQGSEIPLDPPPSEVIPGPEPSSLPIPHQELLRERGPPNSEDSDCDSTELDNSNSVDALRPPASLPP

Cc1ccc(C(=O)Nc2ccc(CN3CCN(C)CC3)c(C(F)(F)F)c2)cc1C#Cc1cnc2cccnn12  remaining activity (enzyme activity, inhibitor; 23.5 nM): 76%
CC(C)(O)[C@H]1CC[C@H](Nc2ccc3ncc(-c4cccc(C(F)(F)F)c4)n3n2)CC1  remaining activity (enzyme activity, inhibitor; 1 µM): 73%
COc1ccnn2ncc(-c3ccnc(N(C)C)n3)c12  remaining binding (binding; 1 µM): 97%
CC/C(=N\NC(=O)NCc1cccc(O)c1)c1ccc(O)c(C)c1O  inhibition (enzyme activity, inhibitor; 0.1 µM): 0.4%
COc1ccc2cc(OCC3(C(=O)O)CN(C(=O)c4ccc(F)cc4)C3)ccc2c1  remaining binding (cell-free assay, competition with immobilised ligand; 1 µM): 97%
N[C@@H]1CCN(c2nccc(-c3cnn4ncccc34)n2)C1  remaining binding (binding; 1 µM): 100%
O=C(Nc1cnn(-c2csc(C(=O)NC3COC3)c2)c1)Nc1c(F)cccc1Cl  remaining activity (enzyme activity, inhibitor; 5 µM): 82.2%
O=C(Nc1cccnn1)N1CCC(=Cc2cccc(Oc3ccc(C(F)(F)F)cn3)c2)CC1  remaining binding (cell-free assay, competition with immobilised ligand; 1 µM): 100%
O=C(Nc1cnn(-c2csc(C(=O)NC3COC3)c2)c1)Nc1ccccc1Cl  remaining activity (enzyme activity, inhibitor; 5 µM): 96.5%
Nc1ncnc2occ(-c3ccc(NC(=O)Nc4cc(C(F)(F)F)ccc4F)cc3)c12  remaining signal (cell-free assay, inhibitor; 20 µM): 17%
